The source made the active and inactive calls. The rule behind the calls is not given here.
Key:
Mus musculus [1] = test: Toxicity in Swiss albino mouse assessed as change in body weight at 5 mg/kg, po (reference value: 24.5 +/- 0.76 g); assay type: organism-based; set-up: dose 5 mg/kg, route oral; settings: in vivo
MDA-MB-231 = test: Cytotoxicity against human MDA-MB-231 cells after 72 hrs by MTT assay; assay type: functional, cell-based; settings: MDA-MB-231, 72 h
Summary of the method: (§1)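 Cells in DMEM, 10% FBS, 37 °C, 5% CO2, plated and incubated 24 h; compounds diluted in phenol-red-free DMEM with 0.5% FBS, vehicle control; after exposure, MTT (5 mg/mL stock) added 3 h, formazan dissolved in DMSO, absorbance 570 nm; IC50 derived; podophyllotoxin and tamoxifen positive controls.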

MCF7 [2] = test: Cytotoxicity against human MCF7 cells after 72 hrs by MTT assay; assay type: functional, cell-based; settings: MCF7, 72 h; summary of the method: as §1
MCF7 [3] = test: Cytotoxicity against human MCF7 cells after 48 hrs by MTT assay; assay type: functional, cell-based; settings: MCF7, 48 h; summary of the method: as §1
Mus musculus [4] = test: Toxicity in Swiss albino mouse assessed as change in neutrophil count at 5 to 1000 mg/kg, po relative to control; assay type: organism-based; set-up: dose 5-1000 mg/kg, route oral; settings: in vivo
Mus musculus [5] = test: Toxicity in Swiss albino mouse assessed as change in lymphocyte count at 5 to 1000 mg/kg, po relative to control; assay type: organism-based; set-up: dose 5-1000 mg/kg, route oral; settings: in vivo
Homo sapiens = species on record: Homo sapiens; test: Induction of microtubule stabilization (unknown origin) at 4 to 20 uM
[6] = Toxicity in po dosed Swiss albino mouse; assay type: organism-based; settings: in vivo
Summary of the method: (§2)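 Acute oral toxicity per OECD guideline 423. Mice of 20–25 g, 3 male and 3 female per group (n = 6), acclimatised 7 days. Single oral dose of 5, 50, 300 or 1000 mg/kg in DMSO suspended in 0.7% carboxymethyl cellulose; controls got vehicle only. Mortality and clinical signs checked hourly on the dosing day, then daily. On day 7: body weight, haematology, serum biochemistry, necropsy and organ weights.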

Mus musculus [7] = test: Toxicity in Swiss albino mouse assessed as absolute heart weight at 5 to 1000 mg/kg, po relative to control; assay type: organism-based; set-up: dose 5-1000 mg/kg, route oral; settings: in vivo
Mus musculus [8] = test: Toxicity in Swiss albino mouse assessed as absolute spleen weight at 5 to 1000 mg/kg, po relative to control; assay type: organism-based; set-up: dose 5-1000 mg/kg, route oral; settings: in vivo
Mus musculus [9] = test: Toxicity in Swiss albino mouse assessed as absolute brain weight at 5 to 1000 mg/kg, po relative to control; assay type: organism-based; set-up: dose 5-1000 mg/kg, route oral; settings: in vivo
Mus musculus [10] = test: Toxicity in Swiss albino mouse assessed as absolute liver weight at 5 to 1000 mg/kg, po relative to control; assay type: organism-based; set-up: dose 5-1000 mg/kg, route oral; settings: in vivo
Mus musculus [11] = test: Toxicity in Swiss albino mouse assessed as relative spleen weight at 5 to 1000 mg/kg, po relative to control; assay type: organism-based; set-up: dose 5-1000 mg/kg, route oral; settings: in vivo
Summary of the method: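 One oral dose (5–1000 mg/kg; DMSO then 0.7% carboxymethyl cellulose vehicle; controls vehicle-only) was given to groups of 6 mice (3 male, 3 female). On day 7 the animals were sacrificed and necropsied for gross pathology. Absolute and relative weights of vital organs were recorded and compared with control.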

Mus musculus [12] = test: Toxicity in Swiss albino mouse assessed as mortality up to 1000 mg/kg, po; assay type: organism-based; set-up: dose 1000 mg/kg, route oral; settings: in vivo; summary of the method: as §2
Mus musculus [13] = test: Toxicity in Swiss albino mouse assessed as morbidity at 5 to 1000 mg/kg, po; assay type: organism-based; set-up: dose 5-1000 mg/kg, route oral; settings: in vivo
Summary of the method: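 Swiss albino mice (3 male, 3 female per group, 20-25 g) were given one oral dose of 5, 50, 300 or 1000 mg/kg in DMSO/0.7% carboxymethyl cellulose, or vehicle. Mortality and signs of ill health were checked hourly on the dosing day, then daily for 7 days. Checks covered skin, mucous membranes, eyes, secretions, lachrymation, pilo-erection, respiration, gait, posture and response to handling.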

Mus musculus [14] = test: Toxicity in Swiss albino mouse assessed as change in cholesterol level at 1000 mg/kg, po (reference value: 81.64 +/- 4.26 mg/dL); assay type: organism-based; set-up: dose 1000 mg/kg, route oral; settings: in vivo
Mus musculus [15] = test: Toxicity in Swiss albino mouse assessed as change in cholesterol level at 50 mg/kg, po (reference value: 81.64 +/- 4.26 mg/dL); assay type: organism-based; set-up: dose 50 mg/kg, route oral; settings: in vivo
Mus musculus [16] = test: Toxicity in Swiss albino mouse assessed as change in serum protein level at 1000 mg/kg, po (reference value: 1.11 +/- 0.14 mg/ml); assay type: organism-based; set-up: dose 1000 mg/kg, route oral; settings: in vivo
Mus musculus [17] = test: Toxicity in Swiss albino mouse assessed as change in serum protein level at 5 mg/kg, po (reference value: 1.11 +/- 0.14 mg/ml); assay type: organism-based; set-up: dose 5 mg/kg, route oral; settings: in vivo
Mus musculus [18] = test: Toxicity in Swiss albino mouse assessed as change in triglyceride level at 300 mg/kg, po (reference value: 121.45 +/- 24.02 mg/dL); assay type: organism-based; set-up: dose 300 mg/kg, route oral; settings: in vivo
Mus musculus [19] = test: Toxicity in Swiss albino mouse assessed as change in triglyceride level at 50 mg/kg, po (reference value: 121.45 +/- 24.02 mg/dL); assay type: organism-based; set-up: dose 50 mg/kg, route oral; settings: in vivo
Mus musculus [20] = test: Toxicity in Swiss albino mouse assessed as change in creatinine level at 1000 mg/kg, po (reference value: 0.63 +/- 0.18 mg/dL); assay type: organism-based; set-up: dose 1000 mg/kg, route oral; settings: in vivo
Mus musculus [21] = test: Toxicity in Swiss albino mouse assessed as change in creatinine level at 50 mg/kg, po (reference value: 0.63 +/- 0.18 mg/dL); assay type: organism-based; set-up: dose 50 mg/kg, route oral; settings: in vivo
Mus musculus [22] = test: Toxicity in Swiss albino mouse assessed as change in albumin level at 5 mg/kg, po (reference value: 3.35 +/- 0.51 g/dL); assay type: organism-based; set-up: dose 5 mg/kg, route oral; settings: in vivo
Mus musculus [23] = test: Toxicity in Swiss albino mouse assessed as change in SGPT level at 300 mg/kg, po (reference value: 12.28 +/- 3.73 U/L); assay type: organism-based; set-up: dose 300 mg/kg, route oral; settings: in vivo
Mus musculus [24] = test: Toxicity in Swiss albino mouse assessed as change in SGOT level at 300 mg/kg, po (reference value: 25.27 +/- 1.32 U/L); assay type: organism-based; set-up: dose 300 mg/kg, route oral; settings: in vivo
Mus musculus [25] = test: Toxicity in Swiss albino mouse assessed as change in ALKP level at 300 mg/kg, po (reference value: 218.67 +/- 12.43 U/L); assay type: organism-based; set-up: dose 300 mg/kg, route oral; settings: in vivo
Mus musculus [26] = test: Toxicity in Swiss albino mouse assessed as change in ALKP level at 50 mg/kg, po (reference value: 218.67 +/- 12.43 U/L); assay type: organism-based; set-up: dose 50 mg/kg, route oral; settings: in vivo
Mus musculus [27] = test: Toxicity in Swiss albino mouse assessed as change in WBC count at 300 mg/kg, po (reference value: 14.2 +/- 7.49 X 10^3/mm'3); assay type: organism-based; set-up: dose 300 mg/kg, route oral; settings: in vivo
Mus musculus [28] = test: Toxicity in Swiss albino mouse assessed as change in WBC count at 5 mg/kg, po (reference value: 14.2 +/- 7.49 X 10^3/mm'3); assay type: organism-based; set-up: dose 5 mg/kg, route oral; settings: in vivo
Mus musculus [29] = test: Toxicity in Swiss albino mouse assessed as change in RBC count at 50 mg/kg, po (reference value: 5.43 +/- 0.27 million/mm'3); assay type: organism-based; set-up: dose 50 mg/kg, route oral; settings: in vivo
Mus musculus [30] = test: Toxicity in Swiss albino mouse assessed as change in total haemoglobin level at 300 mg/kg, po (reference value: 11.39 +/- 0.84 g/dL); assay type: organism-based; set-up: dose 300 mg/kg, route oral; settings: in vivo
Mus musculus [31] = test: Toxicity in Swiss albino mouse assessed as change in body weight at 1000 mg/kg, po (reference value: 24.5 +/- 0.76 g); assay type: organism-based; set-up: dose 1000 mg/kg, route oral; settings: in vivo
Mus musculus [32] = test: Toxicity in Swiss albino mouse assessed as change in body weight at 50 mg/kg, po (reference value: 24.5 +/- 0.76 g); assay type: organism-based; set-up: dose 50 mg/kg, route oral; settings: in vivo

`CCOC(=O)/C=C/c1ccc(O)c(/C(=C/c2ccc(O)cc2)C(=O)OCC)c1` gave an Activity (Mus musculus [1]) of 24.33 g, an IC50 (MDA-MB-231) of 0.45 µM and an IC50 (MCF7 [2]) of 3.27 µM. The IC50 (MCF7 [3]) was 9.29 µM, the Activity (Mus musculus [4]) was “Non-toxic” and the Activity (Mus musculus [5]) was “Non-toxic”. For the same compound, the Activity (Homo sapiens) was “Active”, the MTD [6] was 300 mg/kg and the Activity (Mus musculus [7]) was “Non-toxic”. For the same compound, the Activity (Mus musculus [8]) was “Non-toxic”, the Activity (Mus musculus [9]) was “Non-toxic” and the Activity (Mus musculus [10]) was “Non-toxic”. For the same compound, the Activity (Mus musculus [11]) was “Non-toxic”, the Activity (Mus musculus [12]) was “Non-toxic” and the Activity (Mus musculus [13]) was “Non-toxic”. The Activity (Mus musculus [14]) was 60.3 mg/dL, the Activity (Mus musculus [15]) was 58.62 mg/dL and the Activity (Mus musculus [16]) was 1.02 mg/mL. It also gave an Activity (Mus musculus [17]) of 0.88 mg/mL, an Activity (Mus musculus [18]) of 134.38 mg/dL and an Activity (Mus musculus [19]) of 147.23 mg/dL. For the same compound, the Activity (Mus musculus [20]) was 1.87 mg/dL, the Activity (Mus musculus [21]) was 1.45 mg/dL and the Activity (Mus musculus [22]) was 3.17 g/dL. For the same compound, the Activity (Mus musculus [23]) was 15.56 U/L, the Activity (Mus musculus [24]) was 37.95 U/L and the Activity (Mus musculus [25]) was 217.42 U/L. For the same compound, the Activity (Mus musculus [26]) was 234.14 U/L, the Activity (Mus musculus [27]) was 13.76 ×10³ /mm3 and the Activity (Mus musculus [28]) was 14.6 ×10³ /mm3. The Activity (Mus musculus [29]) was 5.58 million/mm3, the Activity (Mus musculus [30]) was 10.83 g/dL and the Activity (Mus musculus [31]) was 26.5 g. It also gave an Activity (Mus musculus [32]) of 24.83 g.

From ChEMBL document CHEMBL3112586, “Synthesis of neolignans as microtubule stabilisers” (Bioorg Med Chem, 2014)
